In ChEMBL document CHEMBL4834396, “Molecular Recognition and Imaging of Human Telomeric G-Quadruplex DNA in Live Cells: A Systematic Advancement of Thiazole Orange Scaffold To Enhance Binding Specificity and Inhibition of Gene Expression” (J Med Chem, 2021):
Calls of active or inactive are those of the source. The rule behind the calls is not given here.

Columns and labels:
rRNA = assay: Binding affinity to rRNA (unknown origin) assessed as equilibrium binding constant at 5 uM at 25 degreeC […]; format: nucleic-acid assay
Method in brief: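 Fluorescence titration: ligand 5 μM in 10 mM Tris-HCl pH 7.4 with 60 mM KCl, nucleic acid added until saturation, 25 °C. Keq from nonlinear fit of F/F0 to an independent-site model.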

Quadruplex DNA [1] = assay: Binding affinity to telomeric Htg24 G-quadruplex DNA (unknown origin) assessed as emission wavelength at 480 to 483 nm at pH 7.4 by spectrophotometric method; format: nucleic-acid assay
Quadruplex DNA [2] = assay: Binding affinity to telomeric Htg22 G-quadruplex DNA (unknown origin) assessed as fold increase in fluorescence signal at 5 uM under pH condition 7.4 by fluorescence method; format: nucleic-acid assay
Method in brief: (§1)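 Ligand 5 μM with each nucleic acid at 15 μM in 10 mM Tris-HCl pH 7.4, 60 mM KCl; emission enhancement expressed as F/F0 against ligand without DNA.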

i-motif DNA = assay: Binding affinity to promoter i-motif DNA (unknown origin) assessed as fluorescence signal at 5 uM under pH condition 7.4 by fluorescence method; format: nucleic-acid assay; method in brief: as §1
Quadruplex DNA [3] = assay: Binding affinity to telomeric Htg24 G-quadruplex DNA (unknown origin) at pH 7.4 by fluorescence titration analysis; format: nucleic-acid assay
Quadruplex DNA [4] = assay: Binding affinity to telomeric Htg24 G-quadruplex DNA (unknown origin) assessed as compound-DNA complex stoichiometry ratio of 1:1 by Job's plot analysis; format: nucleic-acid assay
Quadruplex DNA [5] = assay: Binding affinity to telomeric Htg24 G-quadruplex DNA (unknown origin) assessed as change in melting temperature at 5 uM at pH 7.4 by circular dichroism analysis; format: nucleic-acid assay
Method in brief: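 CD melting: G4-DNA 5 μM with ligand 5 μM in 10 mM Tris-HCl pH 7.4, 60 mM KCl; signal recorded at 1 °C intervals from 25 to 95 °C, heating 1.0 °C/min.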

Quadruplex DNA [6] = assay: Binding affinity to telomeric Htg22 G-quadruplex DNA (unknown origin) assessed as dissociation constant by isothermal titration calorimetric analysis; format: nucleic-acid assay
Method in brief: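 ITC at 25 °C: DNA preannealed at 95 °C for 5 min, cooled and held at 4 °C overnight, in 25 mM KH2PO4, 60 mM KCl, pH 7.4, 0.5% DMSO. DNA 10 μM in cell, ligand 500 μM in syringe; 19 injections of 4 s, 150 s apart, 750 rpm stirring; blank heat subtracted before model fitting.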

Quadruplex DNA [7] = assay: Binding affinity to telomeric Htg24 G-quadruplex DNA (unknown origin) assessed as decrease in peak intensity at guanine base G15 at 5 uM under pH condition 7.4 by spectrophotometric titration analysis; format: nucleic-acid assay
Quadruplex DNA [8] = assay: Binding affinity to wild type telomeric Htg24 G-quadruplex DNA (unknown origin) assessed as antiparallel structure at 5 uM under pH condition 7.4 with 60 mM K+ ion by CD spectra analysis; format: nucleic-acid assay
Method in brief: (§2)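 CD spectra recorded on G4-DNA and ligand, each at 5 μM, in 10 mM Tris-HCl, pH 7.4, with 60 mM KCl. Scan range 220–340 nm in a 1 mm quartz cuvette, 1 nm bandwidth and step, 0.5 s/point. Each spectrum is the average of three scans.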

Quadruplex DNA [9] = assay: Binding affinity to G4 quadruplex DNA in human HeLa cells assessed as increase in number of BG4 foci at 10 to 20 uM; format: cell-based; conditions: dose 10-20 µM
[10] = target: Telomerase reverse transcriptase (Homo sapiens) (UniProt O14746); assay: Inhibition of telomerase in human HeLa cells incubated for 36 hrs by TRAP assay; format: cell-based; conditions: dose 1-20 µM
Method in brief: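 HeLa cells were treated with ligand for 36 h, and 10^6 cells were lysed in CHAPS buffer on ice for 30 min. Extract protein (10–750 ng/ml) was extended with TS primer in TRAP buffer (pH 8.3) at 30 °C for 30 min, then heat-inactivated at 95 °C. Products were PCR-amplified for 33 cycles, resolved on 10% native PAGE and stained with SYBR Gold.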

HepG2 = assay: Antiproliferative activity against human HepG2 cells assessed as reduction in cell viability […] by MTT assay; format: functional, cell-based
U-87 MG = assay: Antiproliferative activity against human U87 cells assessed as reduction in cell viability […] by MTT assay; format: functional, cell-based, U-87MG ATCC
[11] = tested on: Quadruplex DNA [UNDEFINED MUTATION]; assay: Effect on confirmation of telomeric Htg24 G-quadruplex DNA T6G mutant (unknown origin) assessed as hybrid topology at 5 uM at pH 7.4 by circular dichroism analysis; format: nucleic-acid assay; conditions: Homo sapiens; method in brief: as §2
[12] = tested on: Quadruplex DNA [UNDEFINED MUTATION]; assay: Effect on confirmation of telomeric Htg24 G-quadruplex DNA A8G mutant (unknown origin) assessed as hybrid topology at 5 uM at pH 7.4 by circular dichroism analysis; format: nucleic-acid assay; conditions: Homo sapiens; method in brief: as §2
[13] = tested on: Quadruplex DNA [UNDEFINED MUTATION]; assay: Effect on confirmation of telomeric Htg24 G-quadruplex DNA T12G mutant (unknown origin) assessed as hybrid topology at 5 uM at pH 7.4 by circular dichroism analysis; format: nucleic-acid assay; conditions: Homo sapiens; method in brief: as §2
[14] = tested on: Quadruplex DNA [UNDEFINED MUTATION]; assay: Effect on confirmation of telomeric Htg24 G-quadruplex DNA G16T mutant (unknown origin) assessed as parallel topology at 5 uM at pH 7.4 by circular dichroism analysis; format: nucleic-acid assay; conditions: Homo sapiens; method in brief: as §2
[15] = tested on: Quadruplex DNA [UNDEFINED MUTATION]; assay: Effect on confirmation of telomeric Htg24 G-quadruplex DNA A20G mutant (unknown origin) assessed as hybrid topology at 5 uM at pH 7.4 by circular dichroism analysis; format: nucleic-acid assay; conditions: Homo sapiens; method in brief: as §2
[16] = tested on: Quadruplex DNA [UNDEFINED MUTATION]; assay: Effect on confirmation of telomeric Htg24 G-quadruplex DNA G22T mutant (unknown origin) assessed as hybrid topology at 5 uM at pH 7.4 by circular dichroism analysis; format: nucleic-acid assay; conditions: Homo sapiens; method in brief: as §2
[17] = tested on: Quadruplex DNA [UNDEFINED MUTATION]; assay: Binding affinity to telomeric Htg24 G-quadruplex DNA T6G mutant (unknown origin) assessed as negative fluorescence signal at 5 uM under pH condition 7.4 by fluorescence titration analysis; format: nucleic-acid assay; conditions: Homo sapiens
Method in brief: (§3)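 Ligand held at 5 μM and mixed with each Htg24 point mutant in Tris-HCl buffer containing 60 mM KCl, pH 7.4. Fluorescence was read, and the signal change was computed as (F mutant − F wild type)/F wild type.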

[18] = tested on: Quadruplex DNA [UNDEFINED MUTATION]; assay: Binding affinity to telomeric Htg24 G-quadruplex DNA G16C mutant (unknown origin) assessed as negative fluorescence signal at 5 uM under pH condition 7.4 by fluorescence titration analysis; format: nucleic-acid assay; conditions: Homo sapiens
Method in brief: (§4)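 Ligand 5 μM mixed with wild-type or point-mutant Htg24 in Tris-HCl buffer with 60 mM KCl; signal change calculated as (F mutant − F wild type)/F wild type.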

[19] = tested on: Quadruplex DNA [UNDEFINED MUTATION]; assay: Binding affinity to telomeric Htg24 G-quadruplex DNA G22T mutant (unknown origin) assessed as negative fluorescence signal at 5 uM under pH condition 7.4 by fluorescence titration analysis; format: nucleic-acid assay; conditions: Homo sapiens; method in brief: as §3
[20] = tested on: Quadruplex DNA [UNDEFINED MUTATION]; assay: Binding affinity to telomeric Htg24 G-quadruplex DNA G21C mutant (unknown origin) assessed as strong fluorescence signal at 5 uM under pH condition 7.4 by fluorescence titration analysis; format: nucleic-acid assay; conditions: Homo sapiens; method in brief: as §4
[21] = tested on: Quadruplex DNA [UNDEFINED MUTATION]; assay: Binding affinity to telomeric Htg24 G-quadruplex DNA G23A mutant (unknown origin) assessed as fluorescence signal at 5 uM under pH condition 7.4 by fluorescence titration analysis; format: nucleic-acid assay; conditions: Homo sapiens; method in brief: as §3
[22] = Water solubility of compound at 25 degreeC; format: physicochemical
Method in brief: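 Solubility in water measured at 25 °C.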

Quadruplex DNA [23] = assay: Binding affinity to telomeric Htg24 G-quadruplex DNA (unknown origin) assessed as stroke shift under at 480 to 483 nm at pH 7.4 by spectrophotometric method

Chain of Telomerase reverse transcriptase (Homo sapiens) (O14746 whole entry): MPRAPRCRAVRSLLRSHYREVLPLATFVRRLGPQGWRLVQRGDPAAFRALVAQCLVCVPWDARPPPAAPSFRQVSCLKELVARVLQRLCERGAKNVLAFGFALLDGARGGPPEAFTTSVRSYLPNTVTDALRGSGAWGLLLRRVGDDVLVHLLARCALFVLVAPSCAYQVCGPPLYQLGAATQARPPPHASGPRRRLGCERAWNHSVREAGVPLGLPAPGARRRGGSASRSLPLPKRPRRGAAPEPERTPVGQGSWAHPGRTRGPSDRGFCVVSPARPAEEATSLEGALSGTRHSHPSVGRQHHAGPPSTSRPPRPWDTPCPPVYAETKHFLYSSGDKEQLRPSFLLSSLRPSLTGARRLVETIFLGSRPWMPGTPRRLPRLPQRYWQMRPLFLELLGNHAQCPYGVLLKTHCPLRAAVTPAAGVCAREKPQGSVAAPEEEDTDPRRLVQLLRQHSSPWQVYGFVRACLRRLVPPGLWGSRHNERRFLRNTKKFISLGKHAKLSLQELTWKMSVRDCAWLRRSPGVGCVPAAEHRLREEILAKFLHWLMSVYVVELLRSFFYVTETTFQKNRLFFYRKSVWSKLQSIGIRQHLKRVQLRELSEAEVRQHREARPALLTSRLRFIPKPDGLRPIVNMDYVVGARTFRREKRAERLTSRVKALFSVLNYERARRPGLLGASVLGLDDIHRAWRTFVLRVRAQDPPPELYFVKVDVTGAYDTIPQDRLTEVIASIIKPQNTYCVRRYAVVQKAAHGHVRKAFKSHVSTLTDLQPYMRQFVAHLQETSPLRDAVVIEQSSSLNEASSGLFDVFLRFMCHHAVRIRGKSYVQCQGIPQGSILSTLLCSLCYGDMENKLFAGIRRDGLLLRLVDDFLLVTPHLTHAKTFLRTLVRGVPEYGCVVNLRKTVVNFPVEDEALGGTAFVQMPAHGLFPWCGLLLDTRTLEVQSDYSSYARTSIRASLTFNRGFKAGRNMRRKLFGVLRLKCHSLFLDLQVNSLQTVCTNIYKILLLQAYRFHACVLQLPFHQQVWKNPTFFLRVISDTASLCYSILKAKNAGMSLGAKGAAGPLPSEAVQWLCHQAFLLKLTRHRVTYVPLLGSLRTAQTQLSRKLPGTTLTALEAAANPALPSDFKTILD

Work on `CN(C)c1ccc(/C=C/c2cc(/C=C3\Sc4ccccc4N3CCCN3CCOCC3)c3ccccc3[n+]2C)cc1.[I-]` yielded a Kb (rRNA) of 620000 M⁻¹, an Activity (Quadruplex DNA [1]) of 642 nm and a fold change (FC) (Quadruplex DNA [2]) of 120. For the same compound, the fold change (FC) (i-motif DNA) was 1, the Activity (Quadruplex DNA [3]) was “Active” and the Activity (Quadruplex DNA [4]) was “Active”. The ΔTm (Quadruplex DNA [5]) was 9.1 °C, the Kd (Quadruplex DNA [6]) was 0.71 µM and the Activity (Quadruplex DNA [7]) was “Active”. The Activity (Quadruplex DNA [8]) was “Active”, the Activity (Quadruplex DNA [9]) was “Active” and the inhibition [10] was “Dose-Dependent Effect”. The IC50 (HepG2) was 12.8 µM, the IC50 (U-87 MG) was 15.2 µM and the Activity [11] was “Active”. For the same compound, the Activity [12] was “Active”, the Activity [13] was “Active” and the Activity [14] was “Active”. The Activity [15] was “Active”, the Activity [16] was “Active” and the Activity [17] was “Active”. The Activity [18] was “Active”, the Activity [19] was “Active” and the Activity [20] was “Active”. The Activity [21] was “inactive”, the solubility [22] was 122 µM and the Activity (Quadruplex DNA [23]) was 162 nm.
